Measured values from ChEMBL document CHEMBL4376884, “Toward a Rational Design of Polyamine-Based Zinc-Chelating Agents for Cancer Therapies” (J Med Chem, 2020).
Active and inactive are the calls of the source. No cut-off for these calls is given here.

Legend:
PC-3 [1] = experiment: Induction of cellular senescence in human PC3 cells assessed as wider cells at 10 uM incubated for 24 hrs by phase contrast microscopy; format: functional, cell-based
Procedure, shortened: (§1)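 LN229 and PC3 cells, 12×10^4 per well in 6-well plates, treated with 10 µM compound for 24 h. Senescence-associated β-gal staining: fixed in 2% formaldehyde/0.2% glutaraldehyde for 10 min at RT, stained with 1 mg/mL X-gal at 37 °C for 24 h without CO2. Blue cells counted in at least 10 fields at 10x and given as percent of total; four independent experiments. Morphology viewed by phase contrast at ×100.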

[2] = Metal chelating activity assessed as Zn2+-compound complex formation at physiological pH 7.4 by quantum mechanical studies
Procedure, shortened: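 Zn2+ complexes modelled by DFT, B3LYP, gas phase. Basis set def2-SV(P), with MDF10 Stuttgart-Dresden effective core potential for Zn and Grimme dispersion correction. Vibrational frequencies and zero-point correction computed for each minimum.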

PC-3 [3] = experiment: Induction of cell morphological changes in human PC3 cells assessed as cell shrinkage at 10 uM incubated for 24 to 48 hrs by phase contrast microscopy; format: functional, cell-based
Procedure, shortened: (§2)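 LN229 and PC3 cells exposed to 10 µM compound for the indicated time-points, then imaged live by phase-contrast microscopy for morphology.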

LN-229 [4] = experiment: Induction of cellular senescence in human LN229 cells assessed as increase in beta-gal-positive cells at 10 uM incubated for 24 hrs by X-Gal staining based microscopic assay relative to control; format: functional
MCF7 [5] = experiment: Antiproliferative activity against human MCF7 cells assessed as reduction in cell viability incubated for 48 hrs by cell titer-glo assay; format: functional, cell-based; conditions: MCF7, 48 h
Procedure, shortened: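 Dose-response: cells plated, treated 24 h later for 48 h, then ATP measured by CellTiter-Glo luminescence. IC50 given as mean ± SD from three independent experiments, each in triplicate. Fibroblasts came from individuals. Cells were kept in RPMI or DMEM with 10% heat-inactivated FBS and penicillin/streptomycin at 37 °C, 5% CO2.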

PC-3 [6] = experiment: Antiproliferative activity against human PC3 cells assessed as reduction in cell viability at 10 uM incubated for 48 hrs in presence of Zn2+ ion by MTT assay; format: functional, cell-based
Procedure, shortened: (§3)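 LN229 and PC3 cells plated, then 24 h later given 10 µM compound with or without 15 µM ZnCl2, CuCl2, FeCl2 or FeCl3 for 48 h. Medium replaced, MTT (12 mM solution) added for 4 h, formazan dissolved in DMSO, absorbance read at 540 nm. Percent viable versus untreated; mean ± SD of three experiments in triplicate.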

PC-3 [7] = experiment: Antiproliferative activity against human PC3 cells assessed as reduction in cell viability at 10 uM incubated for 48 hrs in presence of Fe3+ ion by MTT assay; format: functional, cell-based; procedure, shortened: as §3
PC-3 [8] = experiment: Induction of cell morphological changes in human PC3 cells assessed as loss of cell adherence at 10 uM incubated for 24 to 48 hrs by phase contrast microscopy; format: functional, cell-based; procedure, shortened: as §2
LN-229 [9] = experiment: Antiproliferative activity against human LN229 cells assessed as reduction in cell viability at 10 uM incubated for 48 hrs in presence of Cu2+ ion by MTT assay; format: functional, cell-based; procedure, shortened: as §3
PC-3 [10] = experiment: Induction of apoptosis in human PC3 cells assessed as late apoptotic cells at 10 uM incubated for 72 hrs by annexin V-FITC and propidium iodide staining based flow cytometry analysis (reference value: 0.52 %); format: functional
PC-3 [11] = experiment: Antiproliferative activity against human PC3 cells assessed as reduction in cell viability at 10 uM incubated for 48 hrs in presence of Fe2+ ion by MTT assay; format: functional, cell-based; procedure, shortened: as §3
Homo sapiens [12] = species on record: Homo sapiens; experiment: Antiproliferative activity against human SKMG3 cells assessed as reduction in cell viability at 10 uM incubated for 48 hrs by cell titer-glo assay; format: functional, cell-based
Procedure, shortened: (§4)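 Cells plated and treated 24 h later with 10 µM compound for 48 h; viable cells quantified by CellTiter-Glo ATP luminescence. Expressed as percentage of viable cells relative to untreated; mean ± SD of three independent experiments, each in triplicate.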

PC-3 [13] = experiment: Cell cycle arrest in human PC3 cells assessed as cell accumulation at G2/M phase at 10 uM incubated for 24 hrs by propidium iodide staining based flow cytometry analysis relative to control; format: functional
MCF7 [14] = experiment: Induction of apoptosis in human MCF7 cells assessed as increase in caspase-3/7 activation at 10 uM incubated for 48 hrs by luminometric caspase-glo 3/7 assay; format: functional, cell-based
Procedure, shortened: (§5)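 Cells in RPMI or DMEM with 10% heat-inactivated FBS and penicillin/streptomycin, 37 °C, 5% CO2, treated with 10 µM compound for 48 h. Caspase-3 and caspase-7 activity read by luminescent Caspase-Glo 3/7 assay, reported as fold induction over untreated cells; mean ± SD of three independent experiments, each in triplicate.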

LN-229 [15] = experiment: Cell cycle arrest in human LN229 cells assessed as cell accumulation at G2/M phase at 10 uM incubated for 48 hrs by propidium iodide staining based flow cytometry analysis relative to control; format: functional
PC-3 [16] = experiment: Induction of apoptosis in human PC3 cells assessed as increase in early and late apoptotic cells at 10 uM incubated for 72 hrs by annexin V-FITC and propidium iodide staining based flow cytometry analysis relative to control; format: functional
U-87 MG [17] = experiment: Cell cycle arrest in human U87MG cells assessed as increase in cell accumulation at G0/G1 phase at 10 uM incubated for 24 hrs by propidium iodide staining based flow cytometry analysis; format: functional; conditions: U-87MG ATCC
PC-3 [18] = experiment: Induction of cell morphological changes in human PC3 cells assessed as random membrane blebbing at 10 uM incubated for 24 to 48 hrs by phase contrast microscopy; format: functional, cell-based; procedure, shortened: as §2
LN-229 [19] = experiment: Antiproliferative activity against human LN229 cells assessed as reduction in cell viability at 10 uM incubated for 48 hrs in presence of Zn2+ ion by MTT assay; format: functional, cell-based; procedure, shortened: as §3
Homo sapiens [20] = species on record: Homo sapiens; experiment: Induction of apoptosis in human JMV2 cells assessed as increase in caspase-3/7 activation at 10 uM incubated for 48 hrs by luminometric caspase-glo 3/7 assay; format: functional, cell-based; procedure, shortened: as §5
PC-3 [21] = experiment: Cell cycle arrest in human PC3 cells assessed as cell accumulation at G2/M phase at 10 uM incubated for 48 hrs by propidium iodide staining based flow cytometry analysis relative to control; format: functional
U-87 MG [22] = experiment: Induction of apoptosis in human U87MG cells assessed as increase in caspase-3/7 activation at 10 uM incubated for 48 hrs by luminometric caspase-glo 3/7 assay; format: functional, cell-based; conditions: U-87MG ATCC; procedure, shortened: as §5
Homo sapiens [23] = species on record: Homo sapiens; experiment: Antiproliferative activity against human JMV2 cells assessed as reduction in cell viability at 10 uM incubated for 48 hrs by cell titer-glo assay; format: functional, cell-based; procedure, shortened: as §4
LN-229 [24] = experiment: Antiproliferative activity against human LN229 cells assessed as reduction in cell viability at 10 uM incubated for 48 hrs in presence of Fe3+ ion by MTT assay; format: functional, cell-based; procedure, shortened: as §3
PC-3 [25] = experiment: Induction of apoptosis in human PC3 cells assessed as late apoptotic cells at 10 uM incubated for 24 hrs by annexin V-FITC and propidium iodide staining based flow cytometry analysis (reference value: 0.52 %); format: functional
Granta-519 = experiment: Induction of apoptosis in human GRANTA-519 cells assessed as increase in caspase-3/7 activation at 10 uM incubated for 48 hrs by luminometric caspase-glo 3/7 assay; format: functional, cell-based; procedure, shortened: as §5
PC-3 [26] = experiment: Induction of cellular senescence in human PC3 cells assessed as flattened cells at 10 uM incubated for 24 hrs by phase contrast microscopy; format: functional, cell-based; procedure, shortened: as §1
SW480 = experiment: Antiproliferative activity against human SW480 cells assessed as reduction in cell viability at 10 uM incubated for 48 hrs by cell titer-glo assay; format: functional, cell-based; procedure, shortened: as §4

Row | SMILES | Activity (PC-3 [1]) | Activity [2] | Activity (PC-3 [3]) | Activity (LN-229 [4]) | IC50 (MCF7 [5]) | Activity (PC-3 [6]) | Activity (PC-3 [7]) | Activity (PC-3 [8]) | Activity (LN-229 [9]) | Activity (PC-3 [10]) | Activity (PC-3 [11]) | Activity (Homo sapiens [12]) | Activity (PC-3 [13]) | Activity (MCF7 [14]) | Activity (LN-229 [15]) | fold change (FC) (PC-3 [16]) | Activity (U-87 MG [17]) | Activity (PC-3 [18]) | Activity (LN-229 [19]) | Activity (Homo sapiens [20]) | also measured
1 | c1ccc(CNCCN(CCNCc2ccccn2)Cc2ccc3ccccc3c2)nc1 | Active | > 99% | Active | 90% | 3.19 µM | inactive | Active | Active | inactive | 11.68% | Active | Active | 17.2% | Active | 14.4% | 30 | Active | Active | inactive | Active | Activity (PC-3 [21]): 14.1%; Activity (U-87 MG [22]): Active; Activity (Homo sapiens [23]): Active; Activity (LN-229 [24]): Active; Activity (PC-3 [25]): 2.17%; Activity (Granta-519): Active; Activity (PC-3 [26]): Active; Activity (SW480): Active
2 | CN(CCNCc1ccccn1)CCNCc1ccccn1 | Active | > 99% | Active | Active | 3.13 µM | inactive | Active | Active | inactive | 12.63% | Active | Active | 19.7% | Active | 20.2% | 30 | Active | Active | inactive | Active | Activity (PC-3 [21]): 16%; Activity (U-87 MG [22]): Active; Activity (Homo sapiens [23]): Active; Activity (LN-229 [24]): Active; Activity (PC-3 [25]): 2.13%; Activity (Granta-519): Active; Activity (PC-3 [26]): Active; Activity (SW480): Active
